Experimental data from PMC6800822 (Bioconjugate chemistry, 2019).
Square brackets hold non-standard residues; d marks the D form. Peptide text beside a SMILES is read from it. * marks the point of attachment. Acetyl(thymin-1-yl) = Cc1cn(CC(=O)*)c(=O)[nH]c1=O; NBD = O=[N+]([O-])c1ccc(*)c2nonc12

Legend:
[1] = CD spectra, secondary structure inferred by DichroWeb; format: physicochemical; settings: 200 μM
MES-SA/Dx5 = test: Nucleolus targeting in MES-SA/Dx5 cells; format: cell-based
HeLa = test: Nucleolus targeting in HeLa cells; format: cell-based
Saos-2 = test: Nucleolus targeting in Saos-2 cells; format: cell-based
T98G cells [2] = settings: 50 uM; cited from earlier work
[3] = test system: RNA extracted from T98G cells; test: Interaction with total RNA extracted from T98G cells in PBS buffer
[4] = format: cell-based
[5] = test system: phospho-Ser139-H2AX (γH2AX); test: Immunofluorescence of γH2AX; format: cell-based; settings: T98G cells, 200 μM, 2 h
T98G cells [6] = test: Cellular uptake and distribution by fluorescence imaging; format: cell-based
Method in brief: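 T98G cells incubated with the test peptide at 100 or 200 μM and imaged by confocal fluorescence microscopy after 2 h. Counterstains used: Hoechst 33342 for nuclei, fibrillarin immunofluorescence for nucleoli, and ER Tracker. Localisation to lysosomes was also assessed.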

Cc1cn(CC(=O)N[C@H](Cc2ccccc2)C(=O)N[C@H](Cc2ccccc2)C(=O)N[C@H](CCCCN)C(=O)N[C@H](CCCCN)C(=O)N[C@H](Cc2ccccc2)C(=O)N[C@H](CCCCN)C(=O)N[C@H](CC(C)C)C(=O)N[C@H](CCCCN)C(=O)N[C@H](CC(C)C)C(=O)N[C@H](CCCCNc2ccc([N+](=O)[O-])c3nonc23)C(=O)O)c(=O)[nH]c1=O [D-1] ({Acetyl(thymin-1-yl)}-[dF][dF][dK][dK][dF][dK][dL][dK][dL][dK](NBD)-OH; N-terminus and C-terminus assumed)
unordered structures content [1]: 28% | α-helix content [1]: 36% | β-sheet content [1]: 13% | β-turns content [1]: 23% | Nucleolus targeting (MES-SA/Dx5): able to target nucleoli | Nucleolus targeting (HeLa): able to target nucleoli | Nucleolus targeting (Saos-2): able to target nucleoli | Effect on cells at low concentration (T98G cells [2]): innocuous to the cells | Interaction with RNA [3]: form precipitates that resist ribonuclease | IC50 [4]: 86.2 µM | γH2AX foci formation (DNA damage) [5]: leads to γH2AX foci formation | Cell entry (T98G cells [6]; 100 μM, fluorescence imaging): hardly enters the cells | Cellular distribution (T98G cells [6]; 200 μM, 2 h, fluorescence imaging): bright fluorescent puncta in cell nucleus | Lysosomal localisation (T98G cells [6]; 200 μM, fluorescence imaging): only slightly localized in the lysosome | Cellular uptake at 4 °C (T98G cells [6]; 4 °C, 1 h): hardly exhibit any fluorescence
